For 37 compounds, IC50 results are on record in ChEMBL document CHEMBL1221342, “Synthesis and in vitro antitumor activity of new 4,5-dihydropyrazole derivatives” (Bioorg Med Chem, 2010).

Assay [1] is described as follows: Inhibition of tubulin polymerization. The method in brief: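 Tubulin (3 mg/mL HTS) in G-PEM buffer plus 5% glycerol, prepared at 4 °C, incubated at 37 °C with or without compound. Polymerization followed by A340 over 60 min. Polymer taken as the AUC, with untreated control AUC set to 100%. IC50 derived by non-linear regression.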
Assay [2] deals with NCI-H460. Briefly: Cytotoxicity against human NCI-H460 cells after 72 hrs by SRB assay. It is filed as functional, cell-based. Particulars: NCI-H460, 72 h. The gist of the method:
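NCI-H460 (ATCC) cells seeded in 96-well plates in growth medium. Scalar drug concentrations added 24 h after plating, then 72 h exposure. Surviving cells stained with sulforhodamine B, OD read at 570 nm. IC50 (50% growth inhibition) fitted from dose–response curves. Mean ± SE of at least three independent experiments.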
On the technique in general: In SRB staining, fixed cells bind dye roughly in proportion to their protein.

For the compound `COc1cc(C2CC(c3ccc(C)cc3)=NN2C(C)=O)cc(OC)c1OC` (centres undefined), the IC50 (as a rule, the concentration needed to halve the response being measured) in assay [1] was greater than 10 µM; in assay [2] it was 1.3 µM.

In the case of `COc1cc(C2=NNC(c3cccc(O)c3)C2)cc(OC)c1OC` (centres undefined), the IC50 in assay [2] was greater than 20 µM.

For `COc1cccc(C2=NN(C(C)=O)C(c3cc(OC)c(OC)c(OC)c3)C2)c1` (centres undefined), in assay [2], the IC50 is greater than 20 µM.

`COc1cccc(C2CC(c3cc(OC)c(OC)c(OC)c3)=NN2)c1` (centres undefined) had a 50% inhibitory concentration (IC50) in assay [2] of 11.6 µM.

`COc1cc(C2CC(c3cccc(Br)c3)=NN2)cc(OC)c1OC` (centres undefined): the IC50 in assay [2] is greater than 20 µM.

In the case of `COc1cc(C2CC(c3ccc(N(C)C)cc3)=NN2C(=O)CO)cc(OC)c1OC` (centres undefined), in assay [2], the IC50 turned out to be 1.3 µM.

In turn, `COc1ccc(C2=NN(C(C)=O)C(c3cc(OC)c(OC)c(OC)c3)C2)cc1` (centres undefined) gave a half-inhibitory concentration (IC50) in assay [2] greater than 20 µM.

`COc1cc(C2CC(c3ccc(F)cc3)=NN2)cc(OC)c1OC` (centres undefined): in assay [2], the IC50 is greater than 20 µM.

With `COc1cc(C2=NN(C(C)=O)C(c3cccc(O)c3)C2)cc(OC)c1OC` (centres undefined), in assay [2], the IC50 is greater than 20 µM.

On to `COc1cc(C2=NN(C(=O)COC(C)=O)C(c3cc(OC)c(OC)c(OC)c3)C2)ccc1O` (centres undefined), for which, in assay [2], the IC50 is 4.5 µM.

As for `COc1cc(C2=NN(C(C)=O)C(c3ccc(N(C)C)cc3)C2)cc(OC)c1OC` (centres undefined), in assay [2], the IC50 was greater than 20 µM.

In turn, `COc1cc(C2CC(c3ccc(SC)cc3)=NN2C(C)=O)cc(OC)c1OC` (centres undefined) registered a 50% inhibitory concentration (IC50) in assay [2] of 8 µM.

Take `COc1cc(C2=NNC(c3cc(OC)c(OC)c(OC)c3)C2)ccc1O` (centres undefined): the IC50 in assay [2] is greater than 20 µM.

`COc1cc(C2=NN(C(=O)CO)C(c3cc(OC)c(OC)c(OC)c3)C2)ccc1O` (centres undefined) came in with an IC50 in assay [2] of 1.85 µM.

With `CCN(CC)c1ccc(C2=NNC(c3cc(OC)c(OC)c(OC)c3)C2)cc1` (centres undefined), the IC50 in assay [1] was greater than 10 µM; in assay [2], greater than 20 µM.

Regarding `COc1cc(C2CC(c3cccc(N)c3)=NN2C(C)=O)cc(OC)c1OC` (centres undefined), the figures for the IC50 in assay [1] and in assay [2] were greater than 10 µM and 0.74 µM, respectively.

With `COc1cc(C2CC(c3ccc(N(C)C)cc3)=NN2)cc(OC)c1OC` (centres undefined), the IC50 in assay [2] was greater than 20 µM.

The compound `COc1cc(C2CC(c3cccc(O)c3)=NN2)cc(OC)c1OC` (centres undefined) yielded an IC50 in assay [2] greater than 20 µM.

Turning to `COc1cc(C2CC(c3ccc(F)cc3)=NN2C(C)=O)cc(OC)c1OC` (centres undefined), in assay [2], the IC50 worked out at 12 µM.

`COc1cc(C2CC(c3cccc(Br)c3)=NN2C(=O)COC(C)=O)cc(OC)c1OC` (centres undefined) yielded an IC50 in assay [2] greater than 20 µM.

In assay [2], `COc1ccc(C2CC(c3cc(OC)c(OC)c(OC)c3)=NN2C(C)=O)cc1` (centres undefined) gave an IC50 greater than 20 µM.

Turning to `COc1cc(C2CC(c3ccc(N)cc3)=NN2C(C)=O)cc(OC)c1OC` (centres undefined), the concentration for half-maximal inhibition (IC50) in assay [1] was 10 µM; in assay [2], 2.6 µM.

As for `CCN(CC)c1ccc(C2=NN(C(=O)CO)C(c3cc(OC)c(OC)c(OC)c3)C2)cc1` (centres undefined), the IC50 worked out at 6.14 µM in assay [1] and 0.95 µM in assay [2].

In assay [2], `COc1cccc(C2=NNC(c3cc(OC)c(OC)c(OC)c3)C2)c1` (centres undefined) registered an IC50 greater than 20 µM.

For the compound `COc1cc(C2CC(c3ccc(Br)cc3)=NN2C(C)=O)cc(OC)c1OC` (centres undefined), the IC50 in assay [2] worked out at 6 µM.

`COc1cc(C2CC(c3ccc(Br)cc3)=NN2)cc(OC)c1OC` (centres undefined) returned an IC50 in assay [2] greater than 20 µM.

With `CCN(CC)c1ccc(C2=NN(C(=O)COC(C)=O)C(c3cc(OC)c(OC)c(OC)c3)C2)cc1` (centres undefined), in assay [2], 5 µM corresponded to half-maximal inhibition (IC50).

`COc1cc(C2CC(c3ccc(C)cc3)=NN2C(=O)COC(C)=O)cc(OC)c1OC` (centres undefined) had an IC50 in assay [2] of 3.3 µM.

On to `COc1cc(C2CC(c3ccc(Cl)cc3)=NN2C(C)=O)cc(OC)c1OC` (centres undefined), for which half-maximal inhibition in assay [2] (IC50) was put at 11.9 µM.

Regarding `CCN(CC)c1ccc(C2CC(c3cc(OC)c(OC)c(OC)c3)=NN2C(C)=O)cc1` (centres undefined), the IC50 in assay [2] is 13.8 µM.

In assay [2], `COc1cc(C2CC(c3ccc(SC)cc3)=NN2)cc(OC)c1OC` (centres undefined) gave an IC50 greater than 20 µM.

The compound `COc1ccc(C2=NNC(c3cc(OC)c(OC)c(OC)c3)C2)cc1` (centres undefined) had a half-inhibitory concentration (IC50) in assay [2] greater than 20 µM.

Turning to `COc1cc(C2CC(c3ccc(C)cc3)=NN2C(=O)CO)cc(OC)c1OC` (centres undefined), the values for the IC50 in assay [1] and in assay [2] were 7.72 µM and 0.69 µM, respectively.

`COc1cc(C2CC(c3cccc(Br)c3)=NN2C(=O)CO)cc(OC)c1OC` (centres undefined): in assay [2], the IC50 is 1.1 µM.

Regarding `COc1cc(C2CC(c3ccc(N(C)C)cc3)=NN2C(=O)COC(C)=O)cc(OC)c1OC` (centres undefined), in assay [2], the IC50 is greater than 20 µM.

In assay [2], `COc1cccc(C2CC(c3cc(OC)c(OC)c(OC)c3)=NN2C(C)=O)c1` (centres undefined) came in with an IC50 greater than 20 µM.

In the case of `COc1cc(C2CC(c3ccc(C)cc3)=NN2)cc(OC)c1OC` (centres undefined), the values for the IC50 in assay [1] and in assay [2] were greater than 10 µM and greater than 20 µM, respectively.
